Assays:
[1] = target: T1, Butyrylcholinesterase (Equus caballus, UniProt Q9N1N9); assay: In vitro inhibitory concentration against Butyrylcholinesterase of horse serum; value ranges from 1.00-1.20
Outline: (§1)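 Ellman assay followed, with 200 µM butyrylthiocholine as substrate. Runs were in triplicate with four-point dose-response curves. IC50 and fiducial limits came from log concentration versus % inhibition.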

[2] = target: T2, Acetylcholinesterase (Homo sapiens, UniProt P22303); assay: In vitro inhibitory concentration against purified Acetylcholinesterase of human erythrocytes; value ranges from 0.32-0.98
[3] = target: T3, Amine oxidase [flavin-containing] A (Rattus norvegicus, UniProt P21396); assay: In vitro inhibitory concentration against Monoamine oxidase A of rat brain homogenates; value ranges from 6.3-7.7; type: tissue-based
T3 sequence (P21396 whole entry): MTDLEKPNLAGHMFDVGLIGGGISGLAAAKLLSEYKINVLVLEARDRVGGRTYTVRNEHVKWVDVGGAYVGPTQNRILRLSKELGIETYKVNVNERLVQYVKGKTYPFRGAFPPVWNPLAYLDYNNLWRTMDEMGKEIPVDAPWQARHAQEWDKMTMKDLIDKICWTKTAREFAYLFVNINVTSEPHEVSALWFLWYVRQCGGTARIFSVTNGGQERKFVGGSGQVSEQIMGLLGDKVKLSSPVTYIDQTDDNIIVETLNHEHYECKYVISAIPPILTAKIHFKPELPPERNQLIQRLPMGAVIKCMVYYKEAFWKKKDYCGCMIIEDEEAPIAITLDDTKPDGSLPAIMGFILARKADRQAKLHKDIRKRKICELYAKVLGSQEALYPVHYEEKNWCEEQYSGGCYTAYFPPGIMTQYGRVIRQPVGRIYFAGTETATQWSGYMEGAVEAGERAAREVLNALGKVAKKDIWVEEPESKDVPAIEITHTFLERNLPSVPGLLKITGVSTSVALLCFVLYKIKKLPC

[4] = target: T4, Amine oxidase [flavin-containing] B (Rattus norvegicus, UniProt P19643); assay: In vitro inhibitory concentration against Monoamine oxidase B of rat brain homogenates; value ranges from 4.8-6.9; type: tissue-based
T4 sequence (P19643 whole entry): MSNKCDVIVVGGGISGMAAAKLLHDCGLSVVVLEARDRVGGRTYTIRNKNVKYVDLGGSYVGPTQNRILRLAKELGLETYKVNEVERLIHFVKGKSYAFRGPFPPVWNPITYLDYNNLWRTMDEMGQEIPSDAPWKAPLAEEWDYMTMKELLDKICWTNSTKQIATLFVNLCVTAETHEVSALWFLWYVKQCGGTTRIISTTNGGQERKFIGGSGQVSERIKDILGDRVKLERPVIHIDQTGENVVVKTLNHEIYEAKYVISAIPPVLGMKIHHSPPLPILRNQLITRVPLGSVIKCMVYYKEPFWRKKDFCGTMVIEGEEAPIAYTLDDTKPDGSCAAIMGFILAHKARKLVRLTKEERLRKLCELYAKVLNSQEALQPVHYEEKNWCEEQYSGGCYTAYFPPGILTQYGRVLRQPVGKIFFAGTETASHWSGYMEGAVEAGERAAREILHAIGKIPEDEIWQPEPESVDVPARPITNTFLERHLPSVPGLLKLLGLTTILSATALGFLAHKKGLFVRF

[5] = target: T1, Butyrylcholinesterase; assay: In vitro inhibitory concentration against Butyrylcholinesterase of horse serum; value ranges from 1.19-6.10; outline: as §1
[6] = target: T2, Acetylcholinesterase; assay: In vitro inhibitory concentration against purified Acetylcholinesterase of human erythrocytes; value ranges from 31.2-202
[7] = target: T3, Amine oxidase [flavin-containing] A; assay: In vitro inhibitory concentration against Monoamine oxidase A of rat brain homogenates; value ranges from 0.8-1.0; type: tissue-based
[8] = target: T4, Amine oxidase [flavin-containing] B; assay: In vitro inhibitory concentration against Monoamine oxidase B of rat brain homogenates; value ranges from 0.23-0.34; type: tissue-based
[9] = target: T2, Acetylcholinesterase; assay: In vitro inhibitory concentration against purified Acetylcholinesterase of human erythrocytes; value ranges from 2.8-27.5
[10] = target: T3, Amine oxidase [flavin-containing] A; assay: In vitro inhibitory concentration against Monoamine oxidase A of rat brain homogenates; value ranges from 14-24; type: tissue-based
[11] = target: T2, Acetylcholinesterase; assay: In vitro inhibitory concentration against purified Acetylcholinesterase of human erythrocytes; value ranges from 2.2-6.9
[12] = target: T4, Amine oxidase [flavin-containing] B; assay: In vitro inhibitory concentration against Monoamine oxidase B of rat brain homogenates; value ranges from 0.18-0.30; type: tissue-based
Outline: (§2)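 Rat brain homogenate (in 0.3 M sucrose) as enzyme source; compounds diluted 10⁻²M to 10⁻⁹M in 0.05 M phosphate buffer with 0.15 μM clorgyline; preincubated 60 min at 37 °C, then 10 μM ¹⁴C-phenylethylamine added for 20 min more; stopped with citric acid; metabolites extracted into toluene/ethyl acetate, scintillation counted; activity as % of control, tranylcypromine blank.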

[13] = Pseudo-first order rate constant for carbamoylation of ACHE at 50 (uM) concentration; type: ADME
Outline: (§3)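 Human erythrocyte AChE, same Ellman conditions: 200 µM […], 60 min preincubation at 37 °C, 0.1 M phosphate pH 7.4. Progressive inhibition followed at 4-5 inhibitor concentrations. Pseudo-first-order k_obs (min⁻¹) derived per concentration; apparent bimolecular carbamylation constant k_i calculated from these.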

[14] = Pseudo-first order rate constant for carbamoylation of ACHE at 300 (uM) concentration; type: ADME; outline: as §3
[15] = Pseudo-first order rate constant for carbamoylation of ACHE at 100 (uM) concentration; type: ADME; outline: as §3
[16] = Bimolecular rate constant for carbamoylation of ACHE; type: ADME
Outline: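 Human erythrocyte AChE preincubated with inhibitor at 37 °C in 0.1 M phosphate buffer, pH 7.4, under Ellman conditions with 200 µM […]. Pseudo-first-order rate constants (k_obs) for progressive inhibition were obtained at 4-5 inhibitor concentrations. The apparent bimolecular carbamylation constant k_i was calculated from these.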

[17] = target: T3, Amine oxidase [flavin-containing] A; assay: In vitro inhibitory concentration against Monoamine oxidase A of rat brain homogenates; value ranges from 315-465; type: tissue-based
[18] = target: T4, Amine oxidase [flavin-containing] B; assay: In vitro inhibitory concentration against Monoamine oxidase B of rat brain homogenates; value ranges from 18-59; type: tissue-based
[19] = Pseudo-first order rate constant for carbamoylation of ACHE at 400 (uM) concentration; type: ADME
Outline: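 Pseudo-first-order rate constants kobs measured at 4-5 inhibitor concentrations following Bar-On et al. Apparent bimolecular carbamylation constant ki calculated from these.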

[20] = target: T2, Acetylcholinesterase; assay: In vitro inhibitory concentration against purified Acetylcholinesterase of human erythrocytes; value ranges from 42.5-45.9
[21] = target: T1, Butyrylcholinesterase
[22] = target: T2, Acetylcholinesterase; assay: In vitro inhibitory concentration against purified Acetylcholinesterase of human erythrocytes; value ranges from 0.54-0.56
[23] = target: T2, Acetylcholinesterase; assay: In vitro inhibitory concentration against purified Acetylcholinesterase of human erythrocytes; value ranges from 33.2-96.7
[24] = target: T2, Acetylcholinesterase
[25] = target: T1, Butyrylcholinesterase; assay: In vitro inhibitory concentration against Butyrylcholinesterase of horse serum; value ranges from 1.6-2.4; outline: as §1
[26] = target: T4, Amine oxidase [flavin-containing] B; assay: In vitro inhibitory concentration against Monoamine oxidase B of rat brain homogenates; value ranges from 0.19-0.44; type: tissue-based; outline: as §2
[27] = target: T2, Acetylcholinesterase; assay: In vitro inhibitory concentration against purified Acetylcholinesterase of human erythrocytes; value ranges from 7.81-39.2
[28] = target: T1, Butyrylcholinesterase; assay: In vitro inhibitory concentration against Butyrylcholinesterase of horse serum; value ranges from 5.02-12.2; outline: as §1
[29] = target: T1, Butyrylcholinesterase; assay: In vitro inhibitory concentration against Butyrylcholinesterase of horse serum; value ranges from 29.6-110; outline: as §1
[30] = target: T2, Acetylcholinesterase; remark: listed apart in the source
[31] = target: T3, Amine oxidase [flavin-containing] A; assay: In vitro inhibitory concentration against Monoamine oxidase A of rat brain homogenates; value ranges from 0.005-0.012; type: tissue-based
[32] = target: T3, Amine oxidase [flavin-containing] A; assay: In vitro inhibitory concentration against Monoamine oxidase A of rat brain homogenates; type: tissue-based
[33] = target: T2, Acetylcholinesterase; assay: In vitro inhibitory concentration against purified Acetylcholinesterase of human erythrocytes; value ranges from 3.87-11.9
[34] = target: T1, Butyrylcholinesterase; assay: In vitro inhibitory concentration against Butyrylcholinesterase of horse serum; value ranges from […]; outline: as §1
[35] = target: T2, Acetylcholinesterase; assay: In vitro inhibitory concentration against purified Acetylcholinesterase of human erythrocytes; value ranges from 5.4-38.2
[36] = target: T3, Amine oxidase [flavin-containing] A; assay: In vitro inhibitory concentration against Monoamine oxidase A of rat brain homogenates; value ranges from 13-17; type: tissue-based
[37] = target: T4, Amine oxidase [flavin-containing] B; assay: In vitro inhibitory concentration against Monoamine oxidase B of rat brain homogenates; value ranges from 0.2-0.8; type: tissue-based
[38] = target: T1, Butyrylcholinesterase; assay: In vitro inhibitory concentration against Butyrylcholinesterase of horse serum; value ranges from 1.89-4.67; outline: as §1
[39] = target: T2, Acetylcholinesterase; assay: In vitro inhibitory concentration against purified Acetylcholinesterase of human erythrocytes; value ranges from 5.24-30.8
[40] = target: T1, Butyrylcholinesterase; assay: In vitro inhibitory concentration against Butyrylcholinesterase of horse serum; value ranges from 6.8-31.2; outline: as §1

T1 sequence (Q9N1N9 whole entry): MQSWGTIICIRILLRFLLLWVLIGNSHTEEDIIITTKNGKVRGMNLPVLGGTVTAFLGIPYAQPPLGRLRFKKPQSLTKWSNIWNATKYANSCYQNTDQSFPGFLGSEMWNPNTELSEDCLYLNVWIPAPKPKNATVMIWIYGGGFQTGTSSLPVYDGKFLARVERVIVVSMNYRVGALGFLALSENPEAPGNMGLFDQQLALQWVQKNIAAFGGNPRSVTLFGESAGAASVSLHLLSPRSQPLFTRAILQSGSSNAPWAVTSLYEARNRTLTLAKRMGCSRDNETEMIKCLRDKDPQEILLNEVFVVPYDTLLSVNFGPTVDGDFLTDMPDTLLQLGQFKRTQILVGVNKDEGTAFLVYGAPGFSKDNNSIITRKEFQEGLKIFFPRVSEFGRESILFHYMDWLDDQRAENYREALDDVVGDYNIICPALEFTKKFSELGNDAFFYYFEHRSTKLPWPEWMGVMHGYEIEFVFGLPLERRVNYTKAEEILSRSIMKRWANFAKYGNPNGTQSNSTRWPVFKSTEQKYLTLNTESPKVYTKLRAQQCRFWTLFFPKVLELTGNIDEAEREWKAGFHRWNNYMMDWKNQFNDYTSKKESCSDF
T2 sequence (P22303 whole entry): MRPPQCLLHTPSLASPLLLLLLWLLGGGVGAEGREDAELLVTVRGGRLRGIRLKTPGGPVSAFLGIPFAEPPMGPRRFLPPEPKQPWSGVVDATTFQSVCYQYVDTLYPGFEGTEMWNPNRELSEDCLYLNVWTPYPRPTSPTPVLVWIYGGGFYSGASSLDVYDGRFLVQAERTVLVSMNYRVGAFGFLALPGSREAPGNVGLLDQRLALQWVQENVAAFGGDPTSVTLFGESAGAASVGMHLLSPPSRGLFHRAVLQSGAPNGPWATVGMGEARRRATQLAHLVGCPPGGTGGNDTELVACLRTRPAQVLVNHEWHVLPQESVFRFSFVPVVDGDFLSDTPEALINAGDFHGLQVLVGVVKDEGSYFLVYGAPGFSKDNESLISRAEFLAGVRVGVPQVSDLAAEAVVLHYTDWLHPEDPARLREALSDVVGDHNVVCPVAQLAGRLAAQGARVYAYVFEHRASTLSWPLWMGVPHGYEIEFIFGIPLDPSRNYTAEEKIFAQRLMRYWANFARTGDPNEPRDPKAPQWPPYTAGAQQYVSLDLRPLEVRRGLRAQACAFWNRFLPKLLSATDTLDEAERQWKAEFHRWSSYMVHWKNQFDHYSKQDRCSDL

## C#CCNC(C)Cc1cccc(OC(=O)N(C)C)c1 (stereo not given)
[1]
  IC50: 1.09 µM
[2]
  IC50: 0.54 µM
[3]
  IC50: 6.9 µM
[4]
  IC50: 5.7 µM

## C#CCNC1CCc2ccc(OC(=O)N(CC)CCCC)cc21 (stereo not given)
[5]
  IC50: 3.03 µM
[6]
  IC50: 72.4 µM

## C#CCN(C)[C@@H](C)Cc1cccc(OC(=O)N(C)C2CCCCC2)c1
[7]
  IC50: 1.1 µM
[8]
  IC50: 0.28 µM
[9]
  IC50: 6.3 µM

## C#CCNC(C)Cc1cccc(OC(=O)N(C)C2CCCCC2)c1 (stereo not given)
[10]
  IC50: 18 µM
[11]
  IC50: 3.6 µM
[12]
  IC50: 0.23 µM

## C#CCNC1CCc2c(Cl)cc(OC(=O)N(C)CCC)cc21.Cl (stereo not given)
[13]
  K obs: 17 min⁻¹
[14]
  K obs: 34 min⁻¹
[15]
  K obs: 22 min⁻¹
[16]
  Bimolecular carbamoylation rate constant (ki): 0.983 M⁻¹ s⁻¹
[17]
  IC50: 375 µM
[18]
  IC50: 32 µM
[19]
  K obs: 38 min⁻¹
[20]
  IC50: 43.9 µM

## C#CCNC1CCc2ccc(OC(=O)N(C)c3ccccc3)cc21 (stereo not given)
[21]
  IC50: 16.6 µM
[22]
  IC50: 0.55 µM

## C#CCNC1CCc2cccc(OC(=O)N(C)CCC)c21 (stereo not given)
[23]
  IC50: 45.8 µM

## C#CCNCCc1cccc(OC(=O)N(C)CCC)c1
[24]
  IC50: 15.4 µM
[25]
  IC50: 1.9 µM
[26]
  IC50: 0.29 µM

## C#CCNC1CCc2ccc(OC(=O)N(C)CCCCCC)cc21 (stereo not given)
[27]
  IC50: 15.7 µM
[28]
  IC50: 7.5 µM

## C#CCNC1CCc2ccc(OC(=O)N(C)CCCC)cc21 (stereo not given)
[29]
  IC50: 53.7 µM
[30]
  IC50: 11.3 µM

## C#CCN(C)C1CCc2c(O)cccc21 (stereo not given)
[31]
  IC50: 0.008 µM

## CCN(C)C(=O)Oc1ccc2c(c1)C(N)CCC2 (stereo not given)
[32]
  IC50: 1000 µM
[33]
  IC50: 6.22 µM
[34]
  IC50: 5.41 µM

## C#CCNC(C)Cc1cccc(OC(=O)N(C)CCCC)c1 (stereo not given)
[35]
  IC50: 12.2 µM
[36]
  IC50: 15 µM
[37]
  IC50: 0.4 µM
[38]
  IC50: 2.75 µM

## C#CCN[C@@H]1CCc2ccc(OC(=O)N(C)CCC)cc21
[39]
  IC50: 10.8 µM
[40]
  IC50: 14.9 µM

From ChEMBL document CHEMBL1135657, “Novel dual inhibitors of AChE and MAO derived from hydroxy aminoindan and phenethylamine as potential treatment for Alzheimer's disease” (J Med Chem, 2002)
